Data as given in ChEMBL document CHEMBL1137705, “Study of 5-nitroindazoles' anti-Trypanosoma cruzi mode of action: electrochemical behaviour and ESR spectroscopic studies” (Eur J Med Chem, 2009).
The source made the active and inactive calls. The rule behind the calls is not given here.

Key:
Trypanosoma cruzi [1] = test: Growth inhibition of Trypanosoma cruzi CL-Brener clone epimastigotes […] at 25 uM measured on […] by Brener method; assay type: functional; conditions: 120 h, read-out: GI
Procedure, shortened: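 Axenic epimastigote culture (CL Brener) ran at 28 °C in BHI-tryptose with 5% FBS. Start density was 1 × 10⁶ cells/mL, with drug added from a DMSO stock (final ≤0.4%). %GI = {1 − [(Ap − A0p)/(Ac − A0c)]} × 100, using A600 at day 5 and day 0, drug versus drug-free control. Means of three experiments.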

Trypanosoma cruzi [2] = test: Antitrypanosomal activity against Trypanosoma cruzi CL-Brener clone epimastigotes […] measured on […] by Brener method; assay type: functional, organism-based; conditions: 120 h
Procedure, shortened: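 CL Brener epimastigotes were grown axenically at 28 °C in BHI-tryptose with 5% FBS. Day-0 inoculum was 1 × 10⁶ cells/mL from a 10-day stationary culture. Drug came from a DMSO stock, with final DMSO ≤0.4%; control had 0.4% DMSO and no drug. A600 was read daily. IC50 was the concentration reducing the day-5 absorbance ratio versus control to 50%.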

Trypanosoma cruzi [3] = test: Antitrypanosomal activity against Trypanosoma cruzi SN3 trypomastigotes infected in african green monkey Vero cells assessed as parasite viability at 11 uM after 24 hrs by MTT assay; assay type: functional
Procedure, shortened: (§1)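 Vero cells were infected with SN-3 metacyclic trypomastigotes, then reinfected at 1 × 10⁶ parasites per 25 cm². Harvested trypomastigotes (1 × 10⁷) were incubated in FBS-RPMI at 37 °C for 24 h with or without compound. MTT was added to an aliquot at 0.5 mg/mL final, 28 °C for 4 h. SDS–HCl solubilisation ran overnight. Read-out was A570, reference 690 nm; untreated parasites = 100% viability.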

Trypanosoma cruzi [4] = test: Antitrypanosomal activity against Trypanosoma cruzi SN3 trypomastigotes infected in african green monkey Vero cells assessed as parasite viability at 6.6 uM after 24 hrs by MTT assay; assay type: functional
Trypanosoma cruzi [5] = test: Antitrypanosomal activity against Trypanosoma cruzi SN3 trypomastigotes infected in african green monkey Vero cells assessed as parasite viability at 12.5 uM after 24 hrs by MTT assay; assay type: functional
Trypanosoma cruzi [6] = test: Antitrypanosomal activity against Trypanosoma cruzi SN3 trypomastigotes infected in african green monkey Vero cells assessed as parasite viability at 16.4 uM after 24 hrs by MTT assay; assay type: functional
Trypanosoma cruzi [7] = test: Antitrypanosomal activity against Trypanosoma cruzi SN3 trypomastigotes infected in african green monkey Vero cells assessed as parasite viability at 22 uM after 24 hrs by MTT assay; assay type: functional; procedure, shortened: as §1
Trypanosoma cruzi [8] = test: Induction of nitro-anion radical production in epimastigotes form of Trypanosoma cruzi Tulahuen microsomes at 1 mM after 25 mins by ESR spectroscopy; assay type: functional; conditions: Microsome
Trypanosoma cruzi [9] = test: Induction of nitro-anion radical production in epimastigotes form of Trypanosoma cruzi Tulahuen microsomes at 2 mM after 25 mins by ESR spectroscopy; assay type: functional; conditions: Microsome

Row | SMILES | inhibition of growth at 25 µM (Trypanosoma cruzi [1]) [%] | further results
1 | CCCCNCCCCCn1nc(OCc2ccccc2)c2cc([N+](=O)[O-])ccc21 | 94 | IC50 (Trypanosoma cruzi [2]): 11 µM; Activity (Trypanosoma cruzi [3]): -0.37%
2 | CN(C)CCCCCn1nc(OCc2ccccc2)c2ccccc21 | 18 | 
3 | O=[N+]([O-])c1ccc2c(c1)c(OCc1ccccc1)nn2CCOCCN1CCCCC1 | 24 | 
4 | O=[N+]([O-])c1ccc2c(c1)c(O)nn2CCOCCN1CCCCC1 | 9 | 
5 | O=c1c2cc([N+](=O)[O-])ccc2n2n1CCCCC2 | 4 | 
6 | COc1nn(CCOCCN2CCCCC2)c2ccc([N+](=O)[O-])cc12 | 25 | 
7 | O=[N+]([O-])c1ccc2c(c1)c(OCc1ccccc1)nn2CCCCCN1CCCCC1 | 100 | Activity (Trypanosoma cruzi [4]): 0.29%
8 | CN(C)CCOCCn1nc(O)c2cc([N+](=O)[O-])ccc21 | 3 | 
9 | CC1CS(=O)(=O)CCN1/N=C/c1ccc([N+](=O)[O-])o1 (configuration not stated) [NIFURTIMOX] | 100 | IC50 (Trypanosoma cruzi [2]): 3.4 µM
10 | O=c1c2cc([N+](=O)[O-])ccc2n2n1CCOCC2 | 6 | 
11 | CN(C)CCCCCn1nc(OCc2ccccc2)c2cc([N+](=O)[O-])ccc21 | 100 | Activity (Trypanosoma cruzi [5]): 0.49%
12 | O=[N+]([O-])c1ccc2c(c1)c(OCc1ccccc1)nn2CCOCC[N+]1([O-])CCCCC1 | 0 | 
13 | CN(C)CCOCCn1nc(OCc2ccccc2)c2cc([N+](=O)[O-])ccc21 | 80 | Activity (Trypanosoma cruzi [6]): 0.56%
14 | O=[N+]([O-])c1ccc2c(c1)c(O)nn2CCOCCN1CCSCC1 | 0 | 
15 | C[N+](C)([O-])CCOCCn1nc(OCc2ccccc2)c2cc([N+](=O)[O-])ccc21 | 6 | 
16 | O=[N+]([O-])c1ccc2c(c1)c(OCc1ccccc1)nn2CCOCCN1CCSCC1 | 20 | 
17 | CCCCNCCCCCn1nc(OC)c2cc([N+](=O)[O-])ccc21 | 58 | IC50 (Trypanosoma cruzi [2]): 22 µM; Activity (Trypanosoma cruzi [7]): 40.04%; Activity (Trypanosoma cruzi [8]): Active; Activity (Trypanosoma cruzi [9]): Active
